The results in this text go back to ChEMBL document CHEMBL3826928, “Incorporation of Phosphonate into Benzonaphthyridine Toll-like Receptor 7 Agonists for Adsorption to Aluminum Hydroxide” (J Med Chem, 2016).

Molecules are shown by their SMILES.

For the first series, the target named is T1, Toll-like receptor 7 (Homo sapiens) (UniProt Q9NYK1).
T1 sequence (whole entry): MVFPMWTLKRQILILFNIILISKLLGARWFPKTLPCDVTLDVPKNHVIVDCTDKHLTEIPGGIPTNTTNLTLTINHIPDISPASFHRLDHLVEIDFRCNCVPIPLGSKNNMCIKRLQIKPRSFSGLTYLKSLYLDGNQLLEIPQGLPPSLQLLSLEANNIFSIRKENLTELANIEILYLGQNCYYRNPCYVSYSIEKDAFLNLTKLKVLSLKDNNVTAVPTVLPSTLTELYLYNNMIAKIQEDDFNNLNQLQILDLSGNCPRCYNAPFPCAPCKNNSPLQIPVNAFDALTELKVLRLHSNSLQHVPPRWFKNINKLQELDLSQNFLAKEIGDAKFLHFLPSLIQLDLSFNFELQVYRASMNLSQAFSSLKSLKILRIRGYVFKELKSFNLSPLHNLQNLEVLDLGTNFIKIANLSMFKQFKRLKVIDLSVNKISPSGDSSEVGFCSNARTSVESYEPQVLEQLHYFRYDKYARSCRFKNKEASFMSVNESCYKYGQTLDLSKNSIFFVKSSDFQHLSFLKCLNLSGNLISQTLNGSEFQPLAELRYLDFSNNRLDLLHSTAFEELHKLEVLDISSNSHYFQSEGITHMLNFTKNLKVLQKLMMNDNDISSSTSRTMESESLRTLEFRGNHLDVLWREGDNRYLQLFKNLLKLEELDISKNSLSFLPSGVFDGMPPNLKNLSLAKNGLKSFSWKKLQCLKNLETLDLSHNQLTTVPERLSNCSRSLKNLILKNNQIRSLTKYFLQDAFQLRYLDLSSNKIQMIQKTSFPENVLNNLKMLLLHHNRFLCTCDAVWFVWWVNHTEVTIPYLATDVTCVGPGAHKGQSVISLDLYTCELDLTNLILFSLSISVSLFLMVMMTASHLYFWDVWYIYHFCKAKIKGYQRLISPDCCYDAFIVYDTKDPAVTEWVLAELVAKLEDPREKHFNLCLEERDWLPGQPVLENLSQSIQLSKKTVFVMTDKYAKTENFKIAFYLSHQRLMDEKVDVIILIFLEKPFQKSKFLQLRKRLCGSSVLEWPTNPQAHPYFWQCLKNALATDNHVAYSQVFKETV
As to the kind of experiment: Agonist activity at TLR7 in human PBMC assessed as induction of IL-6 secretion in supernatant after 18 hrs relative to resiquimod.
Settings: not given; call rule not given here
The class given is cell-based. In short, it runs like this: (§1)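 Isolated human PBMCs washed in PBS, resuspended in RPMI1640 with 10% heat-inactivated FBS, pyruvate, HEPES, at 1 × 10⁶ cells/mL. Compounds as in-situ sodium salts from 10 mM aqueous stocks, 3-fold 10-point dilutions from 30 μM.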
Take `Cc1ccc2c(c1)nc(N)c1ncc(CCc3ccc(OCCOCCOCCC(F)(F)P(=O)(O)O)cc3C)cc12`: the %max stood at 36%.
With `Cc1cc(OCCOCCOCCC(F)(F)P(=O)(O)O)ccc1CCc1cnc2c(N)nc3cc(CCC(=O)O)ccc3c2c1`, the %max was 35%.
On to `Cc1cc(OCCCC(F)(F)P(=O)(O)O)ccc1CCc1cnc2c(N)nc3cc(CCC(=O)O)ccc3c2c1`, for which the %max turned out to be 35%.
`Cc1cc(OCCOCCOCCP(=O)(O)O)ccc1CCc1cnc2c(N)nc3cc(CCC(=O)O)ccc3c2c1`: the %max turned out to be 58%.

Test system in a further series: not listed separately
As to the kind of experiment: Aqueous solubility of compound in pH 1.5 to 10 solution by potentiometric titration method. The class given is physicochemical. The conditions noted are these: buffer. In short, it runs like this: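 About 2 mg solid titrated potentiometrically from pH 10 to pH 1.5 on Sirius T3 after pKa determination with MeOH cosolvent; intrinsic solubility calculated from pKa shift on precipitation (Noyes−Whitney), solubility−pH profile extrapolated by Henderson−Hasselbalch.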
Take `Cc1ccc2c(c1)nc(N)c1ncc(CCc3ccc(OCCOCCOCCC(F)(F)P(=O)(O)O)cc3C)cc12`: the solubility result was “soluble”.
As for `Cc1cc(OCCOCCOCCP(=O)(O)O)ccc1CCc1cnc2c(N)nc3cc(CCC(=O)O)ccc3c2c1`, the solubility entry was “soluble”.

In a further series the target is T2, Toll-like receptor 7 (Homo sapiens, UniProt Q9NYK1).
T2 sequence (Q9NYK1 whole entry): T1 sequence (whole entry)
Briefly: Agonist activity at TLR7 in human PBMC assessed as induction of IL-6 secretion in supernatant after 18 hrs. To be noted: read-out: EC50. The method, boiled down:
as §1
As usually defined, the EC50 is the concentration that produces a half-maximal response. As for `Cc1ccc2c(c1)nc(N)c1ncc(CCc3ccc(OCCOCCOCCC(F)(F)P(=O)(O)O)cc3C)cc12`, the concentration giving a half-maximal response (EC50) stood at 980 nM.
In the case of `Cc1cc(OCCOCCOCCC(F)(F)P(=O)(O)O)ccc1CCc1cnc2c(N)nc3cc(CCC(=O)O)ccc3c2c1`, the EC50 came out at 2100 nM.
Regarding `Cc1ccc2c(c1)nc(N)c1ncc(CCc3ccc(OCCCP(=O)(O)O)cc3C)cc12`, the EC50 is 30000 nM.
As for `Cc1cc(OCCCC(F)(F)P(=O)(O)O)ccc1CCc1cnc2c(N)nc3cc(CCC(=O)O)ccc3c2c1`, the EC50 came out at 360 nM.
Same read-out and setting: to `Cc1cc(OCCOCCOCCP(=O)(O)O)ccc1CCc1cnc2c(N)nc3cc(CCC(=O)O)ccc3c2c1` belongs 490 nM.

Test system in a further series: not listed separately
Briefly: Adsorption on alum in pH 6.5 histidine buffer assessed as compound adsorbed at 1 mg/ml incubated for 1 hr in presence of inorganic phosphate by LC-MS analysis. To be noted: pH 6.5, 1 h. It is filed as physicochemical.
For `Cc1ccc2c(c1)nc(N)c1ncc(CCc3ccc(OCCOCCOCCC(F)(F)P(=O)(O)O)cc3C)cc12`, the Activity result is on record as “Not Active”.
Same read-out and setting: to `Cc1cc(OCCOCCOCCC(F)(F)P(=O)(O)O)ccc1CCc1cnc2c(N)nc3cc(CCC(=O)O)ccc3c2c1` belongs “Not Active”; to `Cc1cc(OCCCC(F)(F)P(=O)(O)O)ccc1CCc1cnc2c(N)nc3cc(CCC(=O)O)ccc3c2c1`, “Not Active”.
As to `Cc1cc(OCCOCCOCCP(=O)(O)O)ccc1CCc1cnc2c(N)nc3cc(CCC(=O)O)ccc3c2c1`, the Activity entry is “Not Active”.

A further series has as its target T1, Toll-like receptor 7 (Homo sapiens). As to the kind of experiment: Agonist activity at human TLR7 expressed in HEK293 cells incubated for 6 hrs by luciferase reporter gene assay relative to resiquimod. It is filed as cell-based.
Settings: not given
In short, it runs like this:
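HEK293 stably carrying NF-κB-firefly luciferase reporter plus human TLR7 (best resiquimod-responding clone), maintained under puromycin/blasticidin. 25 000 cells per well in DMEM with 3% FCS.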
In turn, `Cc1ccc2c(c1)nc(N)c1ncc(CCc3ccc(OCCOCCOCCC(F)(F)P(=O)(O)O)cc3C)cc12` showed a %max of 95%.
With `Cc1cc(OCCOCCOCCC(F)(F)P(=O)(O)O)ccc1CCc1cnc2c(N)nc3cc(CCC(=O)O)ccc3c2c1`, the %max was determined as 100%.
The same measure, in the same setting: to `Cc1cc(OCCCC(F)(F)P(=O)(O)O)ccc1CCc1cnc2c(N)nc3cc(CCC(=O)O)ccc3c2c1` belongs 95%; to `Cc1cc(OCCOCCOCCP(=O)(O)O)ccc1CCc1cnc2c(N)nc3cc(CCC(=O)O)ccc3c2c1`, 110%.

In the next series the target is T3, Toll-like receptor 7 (Mus musculus, UniProt P58681).
T3 sequence (P58681 whole entry): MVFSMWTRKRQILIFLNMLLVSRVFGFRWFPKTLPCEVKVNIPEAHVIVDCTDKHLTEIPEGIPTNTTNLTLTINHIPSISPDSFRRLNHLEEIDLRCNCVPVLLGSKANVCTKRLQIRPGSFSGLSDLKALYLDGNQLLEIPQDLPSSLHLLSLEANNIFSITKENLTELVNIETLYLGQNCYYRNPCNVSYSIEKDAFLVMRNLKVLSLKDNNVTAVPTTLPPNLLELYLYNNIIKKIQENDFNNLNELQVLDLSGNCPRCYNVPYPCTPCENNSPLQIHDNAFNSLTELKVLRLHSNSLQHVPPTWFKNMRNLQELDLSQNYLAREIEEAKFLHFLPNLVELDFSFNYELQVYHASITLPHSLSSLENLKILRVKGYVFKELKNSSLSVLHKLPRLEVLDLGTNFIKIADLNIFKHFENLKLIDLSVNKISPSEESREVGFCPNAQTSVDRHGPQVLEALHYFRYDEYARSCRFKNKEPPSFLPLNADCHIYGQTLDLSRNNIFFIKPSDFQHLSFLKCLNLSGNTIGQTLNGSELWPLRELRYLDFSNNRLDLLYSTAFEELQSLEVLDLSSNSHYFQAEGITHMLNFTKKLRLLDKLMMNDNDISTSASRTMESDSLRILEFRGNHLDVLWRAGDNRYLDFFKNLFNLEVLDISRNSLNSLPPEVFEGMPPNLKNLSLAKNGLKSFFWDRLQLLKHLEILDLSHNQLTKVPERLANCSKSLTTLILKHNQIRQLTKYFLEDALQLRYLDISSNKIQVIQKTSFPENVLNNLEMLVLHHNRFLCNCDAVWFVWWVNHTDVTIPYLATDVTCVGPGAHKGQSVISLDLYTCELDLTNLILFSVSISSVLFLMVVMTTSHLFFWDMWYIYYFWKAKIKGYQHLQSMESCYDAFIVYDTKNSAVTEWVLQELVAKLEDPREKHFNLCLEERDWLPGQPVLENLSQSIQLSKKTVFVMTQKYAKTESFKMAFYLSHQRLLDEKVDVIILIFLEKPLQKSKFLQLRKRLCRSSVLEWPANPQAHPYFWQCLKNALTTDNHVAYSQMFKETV
As to the kind of experiment: Agonist activity at TLR7 in Balb/c mouse splenocytes assessed as induction of IL-6 secretion in supernatant after 18 hrs.
Settings: not given
It is filed as cell-based. In short, it runs like this: (§2)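 Spleens from female BALB/c mice (6−10 weeks), single-cell suspension, RBC lysis; 5 × 10⁵ splenocytes per well in RPMI 1640 with 10% FCS, 2-ME. Compounds as sodium salts (1 equiv NaOH) from 10 mM water stocks, 3-fold 10-point dilutions from 30 μM.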
As to `Cc1ccc2c(c1)nc(N)c1ncc(CCc3ccc(OCCOCCOCCC(F)(F)P(=O)(O)O)cc3C)cc12`, the concentration for a half-maximal effect (EC50) worked out at 810 nM.
For the compound `Cc1cc(OCCOCCOCCC(F)(F)P(=O)(O)O)ccc1CCc1cnc2c(N)nc3cc(CCC(=O)O)ccc3c2c1`, the EC50 was found to be 1200 nM.
For `Cc1ccc2c(c1)nc(N)c1ncc(CCc3ccc(OCCCP(=O)(O)O)cc3C)cc12`, the EC50 was 1100 nM.
Consider `Cc1cc(OCCCC(F)(F)P(=O)(O)O)ccc1CCc1cnc2c(N)nc3cc(CCC(=O)O)ccc3c2c1`, for which the concentration for a half-maximal effect (EC50) turned out to be 2400 nM.
As for `Cc1cc(OCCOCCOCCP(=O)(O)O)ccc1CCc1cnc2c(N)nc3cc(CCC(=O)O)ccc3c2c1`, the EC50 was 190 nM.

For a further series, the target named is T4, Toll-like receptor 7 (Mus musculus) (UniProt P58681).
T4 sequence (whole entry): T3 sequence (P58681 whole entry)
Briefly: Agonist activity at TLR7 in Balb/c mouse splenocytes assessed as induction of IL-6 secretion in supernatant after 18 hrs relative to resiquimod.
Settings: not given
The class given is cell-based. The method, boiled down: as §2
`Cc1ccc2c(c1)nc(N)c1ncc(CCc3ccc(OCCOCCOCCC(F)(F)P(=O)(O)O)cc3C)cc12`: the %max is 100%.
Consider `Cc1cc(OCCOCCOCCC(F)(F)P(=O)(O)O)ccc1CCc1cnc2c(N)nc3cc(CCC(=O)O)ccc3c2c1`, for which the %max was 80%.
Same read-out and setting: to `Cc1ccc2c(c1)nc(N)c1ncc(CCc3ccc(OCCCP(=O)(O)O)cc3C)cc12` belongs 98%.
Take `Cc1cc(OCCCC(F)(F)P(=O)(O)O)ccc1CCc1cnc2c(N)nc3cc(CCC(=O)O)ccc3c2c1`: the %max was determined as 74%.
On to `Cc1cc(OCCOCCOCCP(=O)(O)O)ccc1CCc1cnc2c(N)nc3cc(CCC(=O)O)ccc3c2c1`, for which the %max amounted to 140%.

Test system in the next series: not listed separately
As to the kind of experiment: Aqueous solubility of compound in pH 6.5 to 7.2 solution incubated for 24 hrs by saturated shake flask method. The class given is physicochemical. To be noted: buffer, pH 6.5, 24 h.
As for `Cc1ccc2c(c1)nc(N)c1ncc(CCc3ccc(OCCCP(=O)(O)O)cc3C)cc12`, the solubility result is “Insoluble”.
